Test results reported in ChEMBL document CHEMBL3745658, “An Orally Bioavailable, Indole-3-glyoxylamide Based Series of Tubulin Polymerization Inhibitors Showing Tumor Growth Inhibition in a Mouse Xenograft Model of Head and Neck Cancer” (J Med Chem, 2015).
≈ marks a conversion by molar mass, not a printed value. Calls of active or inactive are those of the source. The rule behind the calls is not given here.

Tests used:
[1] = Solubility in 2% DMSO containing 50 mM potassium phosphate buffer solution pH 7.4 at 1 uM by dynamic light scattering method; format: physicochemical; settings: pH 7.4, 1 µM
MES-SA/Dx5 = assay: Cytotoxicity against multidrug resistant human MES-SA/Dx5 cells assessed as reduction in cell viability after 72 hrs by MTT assay; format: functional, cell-based
Procedure, shortened: (§1)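 Cells plated at an appropriate density and left 24 h to attach, then dosed in triplicate with compound diluted from 10 mM DMSO stocks into full growth medium (added at 2× final concentration). After 72 h, cells PBS-washed and given MTT (0.5 mg/mL in PBS) for 45−60 min. Formazan dissolved in 0.1 M HCl/2-propanol, A570 read (650 nm reference). Viability normalised to DMSO control; LC50 by nonlinear regression.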

FaDu [2] = assay: Cytotoxicity against human FADU cells assessed as reduction in cell viability after 72 hrs by MTT assay; format: functional; settings: read-out: LC50 (the source's name)
[3] = Solubility in 2% DMSO containing 50 mM potassium phosphate buffer solution pH 7.4 at 10 uM by dynamic light scattering method; settings: pH 7.4, 10 µM
SCC-4 = assay: Cytotoxicity against human SCC4 cells assessed as reduction in cell viability after 72 hrs by MTT assay; format: functional, cell-based; procedure, shortened: as §1
SH-SY5Y = assay: Cytotoxicity against human SH-SY5Y cells assessed as reduction in cell viability after 72 hrs by MTT assay; format: functional, cell-based; procedure, shortened: as §1
MES-SA = assay: Cytotoxicity against human MES-SA cells assessed as reduction in cell viability after 72 hrs by MTT assay; format: functional, cell-based; procedure, shortened: as §1
[4] = Aqueous solubility of the compound by UV-HPLC
SK-MEL-28 = assay: Cytotoxicity against human SK-MEL-28 cells assessed as reduction in cell viability after 72 hrs by MTT assay; format: functional, cell-based; procedure, shortened: as §1
FaDu [5] = assay: Induction of microtubule disruption in human FADU cells at 50 nM after 24 hrs by immunofluorescence staining method; format: functional, cell-based
FaDu [6] = assay: Induction of mitotic spindle defects in human FADU cells at 15 nM after 24 hrs by immunofluorescence staining method; format: functional, cell-based
FaDu [7] = assay: Cytotoxicity against human FADU multicellular tumor spheroid assessed as induction of spheroid disruption incubated for 7 days by light microscopy; format: functional, cell-based; settings: for EC50: 168 h
Procedure, shortened: (§2)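 Monocultured FaDu spheroids dosed over a concentration range and imaged at 0, 2, 4 and 7 days post-dosing. Volume followed over time, fragmentation scored at the 7-day end point, and EC50 for disruption derived from 7-day dose–response plots. Two independent experiments, mean ± SEM.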

Tubulin [8] = biological target: T1, Tubulin (Sus scrofa, UniProt P02554+P02550); assay: Inhibition of porcine brain tubulin polymerization assessed as reduction in GTP-induced microtubule assembly after 60 mins by OD340 method
[9] = Solubility in 2% DMSO containing 50 mM potassium phosphate buffer solution at pH 7.4 by dynamic light scattering method; settings: 50 mM potassium phosphate buffer with 2% DMSO
Tubulin [10] = biological target: T1, Tubulin; assay: Displacement of [3H]-colchicine from biotinylated porcine tubulin after 2 hrs by competitive binding assay; format: protein assay
Procedure, shortened: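 Biotinylated porcine tubulin (750 ng/well) with 0.1 μM [3H]-colchicine and test compound in G-PEM with 1 mM GTP, 3% DMSO, duplicate wells, 2 h at 37 °C. Streptavidin SPA beads then added for 45 min at 37 °C. Nonspecific binding taken with 1000-fold unlabeled excess. IC50 from seven-point semilog curves, four-parameter fit.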

[11] = Efflux ratio of apparent permeability from basolateral to apical side over apical to basolateral side in human Caco2 cells; settings: Caco-2
[12] = Metabolic stability in CD-1 mouse liver microsomes assessed as half life at 1 uM preincubated for 5 mins before addition of NADPH by LC-MS/MS method; format: ADME
FaDu [13] = assay: Ratio of EC50 for human FADU multicellular tumor spheroid to LC50 for human FADU cells; format: functional
Procedure, shortened: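 FaDu spheroids were dosed over a range of concentrations, and spheroid volume was measured at the 7-day endpoint. EC50 for disruption came from dose–response plots, combining two independent experiments. This was compared with the 72 h monolayer MTT LC50 (triplicate wells, nonlinear regression, viability relative to DMSO).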

Tubulin (Sus scrofa) [14] = biological target: T2, Tubulin (Sus scrofa) (UniProt P02554+P02550); assay: Displacement of [3H]-vinblastine from biotinylated porcine tubulin after 15 mins by competitive binding assay; format: protein assay
Procedure, shortened: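 Biotinylated porcine tubulin, 0.2 μM [3H]-vinblastine, SPA beads and test compound combined together in G-PEM with 1 mM GTP, 3% DMSO, duplicate wells, 15 min at rt before counting. Nonspecific binding taken with 1000-fold unlabeled excess. IC50 from seven-point semilog curves, four-parameter fit.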

[15] = Apparent permeability from apical to basolateral side in human Caco2 cells at 10 uM at pH 7.4 after 60 mins by mass spectrometry; settings: Caco-2, pH 7.4
Tubulin (Sus scrofa) [16] = biological target: T2, Tubulin (Sus scrofa); assay: Displacement of [3H]-paclitaxel from biotinylated porcine tubulin after 25 mins by competitive binding assay; format: protein assay
Procedure, shortened: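 Biotinylated porcine tubulin precoupled to SPA beads for 30 min at 4 °C, then 0.05 μM [3H]-paclitaxel and test compound added in G-PEM with 1 mM GTP, 3% DMSO, duplicate wells, 25 min at rt. Nonspecific binding taken with 1000-fold unlabeled excess. IC50 from seven-point semilog curves, four-parameter fit.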

FaDu [17] = assay: Cytotoxicity against human FADU multicellular tumor spheroid assessed as effect on normal spheroid growth at 0.25 uM incubated for 2 to 3 days by light microscopy; format: cell-based; procedure, shortened: as §2
FaDu [18] = assay: Cytotoxicity against human FADU multicellular tumor spheroid assessed as dispersion of cells from the spheroid at 0.25 uM incubated for 2 to 7 days by light microscopy; format: functional, cell-based; procedure, shortened: as §2
FaDu [19] = assay: Cytotoxicity against human FADU multicellular tumor spheroid assessed as dispersion of cells from the spheroid at 1 uM incubated for 2 to 7 days by light microscopy; format: functional, cell-based
Procedure, shortened: (§3)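 FaDu monoculture spheroids were dosed once and imaged at 0, 2, 4 and 7 days after dosing. Fragmentation and growth were judged against untreated spheroids.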

FaDu [20] = assay: Antitumor activity against human FADU cells xenografted in CD-1 mouse assessed as inhibition of tumor growth at 10 to 20 mg/kg, po qd for 10 days measured at 3 to 9 days; format: functional, organism-based
Procedure, shortened: (§4)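 FaDu xenografts established in mice, then test agent given by oral gavage once daily for 10 days; tumor volume followed against an untreated control group, with significance assessed at days 3, 6, 9, 13 and 15.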

FaDu [21] = assay: Cytotoxicity against human FADU multicellular tumor spheroid assessed as effect on normal spheroid growth at 1 uM incubated for 2 to 3 days by light microscop; format: cell-based; procedure, shortened: as §3
FaDu [22] = assay: Antitumor activity against human FADU cells xenografted in CD-1 mouse assessed as tumor volume recovery at 10 mg/kg, po qd for 10 days measured between 6 and 9 days; format: functional, organism-based; procedure, shortened: as §4
FaDu [23] = assay: Induction of microtubule disruption in human FADU cells assessed as multipolarization of spindle at 50 nM after 24 hrs by immunofluorescence staining method; format: functional, cell-based
FaDu [24] = assay: Selectivity index, ratio of EC50 for cell cycle arrest in human FADU cells to LC50 for cytotoxicity against human FADU cells; format: functional
Procedure, shortened: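 G2/M arrest EC50 came from a 24 h dose–response of propidium iodide flow cytometry in FaDu cells. It was compared with the LC50 from a 72 h MTT assay in FaDu cells (triplicate wells, A570, viability relative to DMSO, nonlinear regression).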

FaDu [25] = assay: Cytotoxicity against human FADU multicellular tumor spheroid assessed as reduction of spheroid volume by light microscopy; format: functional, cell-based; procedure, shortened: as §2
FaDu [26] = assay: Cell cycle arrest in human FADU cells assessed as accumulation at G2/M phase after 24 hrs by propidium iodide staining-based flow cytometry; format: functional
Procedure, shortened: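 FaDu cells seeded at 10^5/well, attached overnight, then exposed to compound in full growth medium at 37 °C for 24 h. Cells were trypsinized, fixed in ice-cold 70% ethanol, treated with RNase A (100 μg/mL), stained overnight in the dark with propidium iodide (50 μg/mL), and analysed by flow cytometry with at least 10000 events per sample.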

[27] = Apparent permeability from apical to basolateral side in human Caco2 cells assessed as drug recovery at 10 uM at pH 7.4 after 60 mins by mass spectrometry; format: ADME, cell-based; settings: Caco-2, pH 7.4, read-out: Drug recovery
FaDu [28] = assay: Induction of microtubule disruption in human FADU cells at 250 nM after 24 hrs by immunofluorescence staining method; format: functional, cell-based
FaDu [29] = assay: Antitumor activity against human FADU cells xenografted in CD-1 mouse assessed as inhibition of tumor growth at 10 mg/kg, po qd for 10 days measured at 13 and 15 days; format: functional, organism-based
Procedure, shortened: (§5)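 FaDu xenografts established in mice before dosing; compound given by oral gavage once daily for 10 days. Tumor volume was followed over time and compared with a vehicle control group, with significance assessed at days 3, 6, 9, 13 and 15. Body weight and survival were also recorded.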

FaDu [30] = assay: Induction of microtubule disruption in human FADU cells assessed as multipolarization of spindle at 30 nM after 24 hrs by immunofluorescence staining method; format: functional, cell-based
Procedure, shortened: (§6)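 FaDu cells grown on coverslips (15000/well) for 24 h, then exposed to compound for 24 h. Unassembled tubulin was extracted with PHEM/0.5% Triton X-100/10 μM paclitaxel for 3 min. Cells were fixed in PHEM with 8% paraformaldehyde and 0.3% glutaraldehyde on ice, blocked, then stained with FITC anti-α-tubulin (DM1A) and DAPI. Confocal z-stacks were taken at 100×.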

FaDu [31] = assay: Antitumor activity against human FADU cells xenografted in CD-1 mouse assessed as inhibition of tumor growth at 10 mg/kg, po qd for 10 days measured at 3 to 9 days; format: functional, organism-based; procedure, shortened: as §5
FaDu [32] = assay: Induction of microtubule disruption in human FADU cells at 150 nM after 24 hrs by immunofluorescence staining method; format: functional, cell-based; procedure, shortened: as §6

SMILES | Activity (MES-SA/Dx5) | CC50 (FaDu [2]) [nM] | solubility [3] | Activity (SCC-4) | Activity (SH-SY5Y) | Activity (MES-SA) | solubility [4] [µM] | Activity (SK-MEL-28) | EC50 (FaDu [7]) [nM] | IC50 (Tubulin [8]) [nM] | solubility kinetic [9] [µM] | IC50 (Tubulin [10]) [nM] | efflux ratio [11] | half-life at 1 µM [12] [min] | Ratio (FaDu [13]) | Activity (Tubulin (Sus scrofa) [14]) | Papp A→B at 1 h, 10 µM [15] [×10⁻⁶ cm/s] | Activity (Tubulin (Sus scrofa) [16]) | Activity (FaDu [19]) | Activity (FaDu [21]) | other results
O=C(Nc1ccncc1)C(=O)c1cn(Cc2ccc(Cl)cc2)c2ccccc12 [INDIBULIN] | Active | 32 | Insoluble | Active | Active | Active | ≤ 1 | Active |  |  |  |  |  |  |  |  |  |  |  |  | solubility [1]: Insoluble
COCC(C)n1cc(C(=O)C(=O)Nc2ccc(OC)nc2)c2ccccc21 (stereo not given) | Active | 12 | soluble | Active | Active | Active | 10 (≈ 3.67 µg/mL) | Active | 39 | 3900 | 40 (≈ 14.7 µg/mL) | 160 | 1.1 | 16 | 3 | inactive | 33.6 | inactive |  |  | Activity (FaDu [5]): Active; Activity (FaDu [6]): Active; Activity (FaDu [17]): Non-toxic; Activity (FaDu [18]): Active
COCCn1cc(C(=O)C(=O)Nc2ccc(OC(C)C)nc2)c2ccccc21 | Active | 55 | soluble | Active | Active | Active |  | Active | 113 | 6600 | 10 (≈ 3.81 µg/mL) | 500 | 0.9 | 99 | 2 | Active | 15.2 | inactive | Active | Non-toxic | Activity (FaDu [7]): Dose-dependent effect; TGI (FaDu [20]): Active; TGI (FaDu [22]): inactive; Activity (FaDu [23]): Active; Ratio (FaDu [24]): 2; Activity (FaDu [25]): Dose-dependent effect; Activity (FaDu [26]): Dose-dependent effect; EC50 (FaDu [26]): 90 nM; recovery at 1 h, 10 µM [27]: < 50%; Activity (FaDu [28]): Active
COc1ccc(NC(=O)C(=O)c2cn(CC3CCCO3)c3ccccc23)cn1 (stereo not given) | Active | 31 | soluble | Active | Active | Active |  | Active | 77 | 8300 | 10 (≈ 3.79 µg/mL) | 420 | 0.7 | 34 |  | Active | 35 | inactive | Active | Non-toxic | Activity (FaDu [29]): Active; Activity (FaDu [30]): Active; Ratio (FaDu [24]): 5; Activity (FaDu [26]): Dose-dependent effect; EC50 (FaDu [26]): 160 nM; TGI (FaDu [31]): Active; Activity (FaDu [32]): Active
